# Experimental data as given in ChEMBL document CHEMBL3877303 (J Med Chem, 2017).
# Calls of active or inactive are those of the source. The rule behind the calls is not given here.
# Legend:
# [1] = target: T1, Mast/stem cell growth factor receptor Kit (Homo sapiens, UniProt P10721); conditions: 1 uM
# [2] = target: T2, Discoidin domain-containing receptor 2 (Homo sapiens) (UniProt Q16832); assay: Inhibition of recombinant His-tagged human DDR2 cytoplasmic domain expressed in baculovirus expression system assessed as residual activity at 1 uM by KINOMEscan binding assay relative to control
# T2 sequence (whole entry): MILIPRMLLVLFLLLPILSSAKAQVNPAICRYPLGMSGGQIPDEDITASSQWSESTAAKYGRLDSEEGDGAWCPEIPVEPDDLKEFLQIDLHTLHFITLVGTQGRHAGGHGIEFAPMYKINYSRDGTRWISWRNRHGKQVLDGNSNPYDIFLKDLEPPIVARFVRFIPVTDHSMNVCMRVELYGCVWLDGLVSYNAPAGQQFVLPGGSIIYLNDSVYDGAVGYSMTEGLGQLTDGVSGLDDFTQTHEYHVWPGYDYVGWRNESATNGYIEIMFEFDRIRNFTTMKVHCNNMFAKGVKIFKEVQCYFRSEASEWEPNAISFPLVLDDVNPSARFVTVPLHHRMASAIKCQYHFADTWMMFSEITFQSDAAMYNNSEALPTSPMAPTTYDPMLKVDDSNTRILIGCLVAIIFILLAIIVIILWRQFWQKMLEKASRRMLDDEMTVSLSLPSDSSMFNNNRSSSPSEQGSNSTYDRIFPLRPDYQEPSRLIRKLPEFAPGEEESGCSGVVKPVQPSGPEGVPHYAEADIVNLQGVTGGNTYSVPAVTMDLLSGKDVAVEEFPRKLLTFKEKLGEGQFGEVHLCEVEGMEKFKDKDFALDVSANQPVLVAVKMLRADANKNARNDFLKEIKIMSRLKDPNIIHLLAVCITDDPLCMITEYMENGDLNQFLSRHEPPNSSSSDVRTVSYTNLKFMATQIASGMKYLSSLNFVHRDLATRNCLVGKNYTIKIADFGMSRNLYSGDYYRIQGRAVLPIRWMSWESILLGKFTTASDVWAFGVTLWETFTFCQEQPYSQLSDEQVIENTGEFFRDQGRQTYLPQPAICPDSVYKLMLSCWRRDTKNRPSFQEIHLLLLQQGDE
# [3] = target: Macrophage colony-stimulating factor 1 receptor (Homo sapiens, UniProt P07333); assay: Inhibition of recombinant His-tagged human CSF1R cytoplasmic domain expressed in baculovirus expression system assessed as residual activity at 1 uM measured after 1 hr by FRET based Z'Lyte assay relative to control
# Chain of Macrophage colony-stimulating factor 1 receptor (P07333 whole entry, the tested form may be a part): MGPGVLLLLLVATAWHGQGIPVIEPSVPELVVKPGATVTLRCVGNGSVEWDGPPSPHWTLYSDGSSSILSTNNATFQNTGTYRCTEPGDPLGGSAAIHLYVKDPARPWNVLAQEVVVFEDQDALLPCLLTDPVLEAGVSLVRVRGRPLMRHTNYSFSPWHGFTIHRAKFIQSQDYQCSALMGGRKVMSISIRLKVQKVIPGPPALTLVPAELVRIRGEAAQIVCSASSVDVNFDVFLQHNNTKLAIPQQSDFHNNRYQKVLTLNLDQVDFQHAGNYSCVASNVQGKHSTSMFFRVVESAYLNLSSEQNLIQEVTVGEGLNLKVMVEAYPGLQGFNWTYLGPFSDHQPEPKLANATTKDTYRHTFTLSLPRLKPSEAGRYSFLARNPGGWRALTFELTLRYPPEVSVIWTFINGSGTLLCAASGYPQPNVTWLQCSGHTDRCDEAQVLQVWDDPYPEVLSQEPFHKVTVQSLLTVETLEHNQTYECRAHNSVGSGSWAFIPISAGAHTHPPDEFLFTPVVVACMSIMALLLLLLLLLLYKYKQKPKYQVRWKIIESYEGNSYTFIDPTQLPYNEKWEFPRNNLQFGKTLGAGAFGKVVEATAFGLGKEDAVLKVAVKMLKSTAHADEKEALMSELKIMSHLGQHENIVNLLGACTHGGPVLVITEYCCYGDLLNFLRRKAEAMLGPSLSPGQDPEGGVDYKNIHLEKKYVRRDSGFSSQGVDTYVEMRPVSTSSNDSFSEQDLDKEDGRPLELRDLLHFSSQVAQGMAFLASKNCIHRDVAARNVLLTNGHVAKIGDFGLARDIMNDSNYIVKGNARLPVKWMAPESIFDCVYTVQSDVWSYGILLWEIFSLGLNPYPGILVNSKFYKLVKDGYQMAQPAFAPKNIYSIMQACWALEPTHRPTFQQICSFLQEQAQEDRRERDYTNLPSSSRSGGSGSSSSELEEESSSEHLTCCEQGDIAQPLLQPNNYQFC
# [4] = target: T1, Mast/stem cell growth factor receptor Kit; assay: Inhibition of c-KIT autophosphorylation at Y823 in human GISTT1 cells at 0.03 to 10 uM measured after 2 hrs by immunoblotting; format: cell-based
# Method in brief: (§1)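 After an ice-cold PBS wash, cells were lysed in RIPA buffer (50 mM Tris pH 8.0) with protease and phosphatase inhibitors, and protein was quantified by BCA. Lysates were run on SDS-PAGE, transferred to PVDF and blocked in 5% milk/TBST. Phospho- and total proteins were probed by immunoblot with ECL detection; β-actin served as loading control.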
# [5] = target: T1, Mast/stem cell growth factor receptor Kit; assay: Inhibition of c-KIT mediated signaling pathways assessed as reduction in STAT3/5 phosphorylation at Y705/Y694 in human GIST882 cells at 0.03 to 10 uM measured after 2 hrs by immunoblotting; format: cell-based
# Method in brief: as §1
# K562 [6] = assay: Induction of apoptosis in human K562 cells assessed as cleavage of PARP at 0.1 to 3 uM by Western blot analysis; format: functional, cell-based
# Method in brief: (§2)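 Cells were treated with DMSO or serially diluted compound for the indicated periods. They were washed in ice-cold PBS and lysed in RIPA buffer with protease/phosphatase inhibitors, and protein was quantified by BCA. Lysates were resolved by SDS-PAGE, transferred to PVDF and blocked in 5% milk/TBST. Blots were probed for PARP and caspase-3, with β-actin as loading control, and detected by ECL.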
# [7] = system: Mast/stem cell growth factor receptor Kit (Homo sapiens), P10721 [V559D,V654A]; assay: Inhibition of Tel-fused c-KIT V559D/V654A double mutant (unknown origin) expressed in BAF3 cells assessed as growth inhibition measured after 72 hrs by CellTiter-Glo or CCK8 assay; format: cell-based
# Chain of Mast/stem cell growth factor receptor Kit (Homo sapiens), P10721 [V559D,V654A] (P10721 whole entry V559D/V654A, the tested form may be a part): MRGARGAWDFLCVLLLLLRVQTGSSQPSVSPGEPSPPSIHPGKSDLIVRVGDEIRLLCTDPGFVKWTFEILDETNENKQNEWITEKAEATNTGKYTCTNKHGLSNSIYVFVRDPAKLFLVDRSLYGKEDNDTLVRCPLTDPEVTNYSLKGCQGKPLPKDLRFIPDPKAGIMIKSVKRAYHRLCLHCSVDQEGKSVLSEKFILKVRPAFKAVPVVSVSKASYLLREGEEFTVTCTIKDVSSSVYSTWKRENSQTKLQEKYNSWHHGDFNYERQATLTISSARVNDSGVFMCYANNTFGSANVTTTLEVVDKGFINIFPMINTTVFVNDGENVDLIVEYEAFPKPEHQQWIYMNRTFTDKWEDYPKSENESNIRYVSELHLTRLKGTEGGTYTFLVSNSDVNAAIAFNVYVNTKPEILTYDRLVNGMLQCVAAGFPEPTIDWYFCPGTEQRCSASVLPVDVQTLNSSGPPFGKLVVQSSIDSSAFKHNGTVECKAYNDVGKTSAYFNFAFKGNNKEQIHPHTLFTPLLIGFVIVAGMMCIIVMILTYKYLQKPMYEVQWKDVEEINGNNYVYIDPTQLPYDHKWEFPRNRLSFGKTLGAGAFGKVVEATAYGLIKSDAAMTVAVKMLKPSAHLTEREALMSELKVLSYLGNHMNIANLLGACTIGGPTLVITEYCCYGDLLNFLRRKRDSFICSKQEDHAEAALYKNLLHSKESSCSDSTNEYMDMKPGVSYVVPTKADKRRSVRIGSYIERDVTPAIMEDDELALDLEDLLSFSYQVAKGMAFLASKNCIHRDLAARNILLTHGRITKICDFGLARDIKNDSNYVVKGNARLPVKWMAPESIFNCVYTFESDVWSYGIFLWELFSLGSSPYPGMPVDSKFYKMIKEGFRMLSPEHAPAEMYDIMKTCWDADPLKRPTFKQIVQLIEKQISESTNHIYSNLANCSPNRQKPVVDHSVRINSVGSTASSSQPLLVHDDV
# Method in brief: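 BaF3 lines were made by retroviral transduction with kinase-fusion MSCV vectors packaged in HEK293T cells. Cells were selected with puromycin for 48 h, then selected again without IL-3 so growth depends on the introduced kinase. […] They were seeded at 1 to 2.5×10^4 cells/mL with compound dilutions and incubated 72 h. Viability was read by CellTiter-Glo luminescence or CCK-8 absorbance (450/655 nm), normalized to DMSO control; GI50 was curve-fitted from triplicate tests.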
# [8] = target: Epithelial discoidin domain-containing receptor 1 (Homo sapiens, UniProt Q08345); conditions: BaF3
# Chain of Epithelial discoidin domain-containing receptor 1 (Q08345 whole entry, the tested form may be a part): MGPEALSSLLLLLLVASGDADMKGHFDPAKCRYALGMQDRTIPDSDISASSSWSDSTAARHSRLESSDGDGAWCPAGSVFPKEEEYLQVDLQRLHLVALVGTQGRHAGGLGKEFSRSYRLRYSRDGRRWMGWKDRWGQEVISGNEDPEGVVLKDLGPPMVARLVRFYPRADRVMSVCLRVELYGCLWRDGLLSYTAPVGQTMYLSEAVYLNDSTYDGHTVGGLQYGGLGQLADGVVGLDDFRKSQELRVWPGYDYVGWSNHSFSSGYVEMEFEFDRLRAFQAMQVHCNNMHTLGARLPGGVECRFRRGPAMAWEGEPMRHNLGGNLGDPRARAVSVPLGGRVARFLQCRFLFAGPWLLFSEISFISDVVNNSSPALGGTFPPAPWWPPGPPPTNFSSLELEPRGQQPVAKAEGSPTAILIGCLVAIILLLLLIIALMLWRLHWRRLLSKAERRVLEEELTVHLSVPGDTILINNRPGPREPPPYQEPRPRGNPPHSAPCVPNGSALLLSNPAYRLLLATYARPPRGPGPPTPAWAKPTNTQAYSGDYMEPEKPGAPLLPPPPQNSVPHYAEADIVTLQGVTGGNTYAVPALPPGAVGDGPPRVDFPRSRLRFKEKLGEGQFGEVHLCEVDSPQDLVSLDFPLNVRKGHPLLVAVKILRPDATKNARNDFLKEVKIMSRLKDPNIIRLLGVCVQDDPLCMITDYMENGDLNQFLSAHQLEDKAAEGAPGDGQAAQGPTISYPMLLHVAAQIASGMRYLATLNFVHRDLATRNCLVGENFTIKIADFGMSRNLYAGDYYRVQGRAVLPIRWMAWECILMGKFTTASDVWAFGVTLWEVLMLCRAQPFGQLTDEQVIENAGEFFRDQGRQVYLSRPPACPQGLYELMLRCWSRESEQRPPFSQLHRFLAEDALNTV
# GIST882 [9] = assay: Induction of apoptosis in human GIST882 cells assessed as increase in cleaved caspase-3 level at 0.1 to 3 uM by Western blot analysis; format: functional, cell-based
# Method in brief: as §2
# K562 [10] = assay: Antiproliferative activity against human K562 cells xenografted in nu/nu mouse administered daily via oral gavage measured 28 days post compound treatment by Ki-67 staining based assay; format: functional, cell-based
# Method in brief: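 K562 xenograft tumors were taken after daily oral dosing. Tissue was fixed in 10% neutral-buffered formalin, paraffin-embedded and cut into 6-micron sections. […] Detection used DAB with a hematoxylin counterstain.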
# GISTT1 = assay: Anticancer activity against human GISTT1 cells xenografted in nu/nu mouse assessed as tumor growth inhibition administered daily via oral gavage measured 21 days post compound treatment
# [11] = target: BCR/ABL p210 fusion protein (Homo sapiens, UniProt A1Z199); assay: Inhibition of BCR/ABL p210 fusion protein mediated signaling pathways assessed as reduction in ERK phosphorylation at T202/Y204 in human KU812 cells at 0.01 to 3 uM measured after 2 hrs by immunoblotting; format: cell-based
# Chain of BCR/ABL p210 fusion protein (A1Z199 1-97): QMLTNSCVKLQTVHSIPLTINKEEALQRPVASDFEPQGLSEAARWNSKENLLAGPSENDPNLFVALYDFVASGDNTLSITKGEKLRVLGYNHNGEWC
# Method in brief: as §1
# [12] = target: T1, Mast/stem cell growth factor receptor Kit; assay: Inhibition of c-KIT mediated signaling pathways assessed as reduction in AKT phosphorylation at S473 in human GIST882 cells at 0.03 to 10 uM measured after 2 hrs by immunoblotting; format: cell-based
# Method in brief: as §1
# [13] = target: Tyrosine-protein kinase Lck (Homo sapiens, UniProt P06239); assay: Inhibition of recombinant C-terminal His-tagged human LCK cytoplasmic domain expressed in baculovirus expression system assessed as residual activity at 1 uM measured after 1 hr by FRET based Z'Lyte assay relative to control
# Chain of Tyrosine-protein kinase Lck (P06239 2-509 limits assumed): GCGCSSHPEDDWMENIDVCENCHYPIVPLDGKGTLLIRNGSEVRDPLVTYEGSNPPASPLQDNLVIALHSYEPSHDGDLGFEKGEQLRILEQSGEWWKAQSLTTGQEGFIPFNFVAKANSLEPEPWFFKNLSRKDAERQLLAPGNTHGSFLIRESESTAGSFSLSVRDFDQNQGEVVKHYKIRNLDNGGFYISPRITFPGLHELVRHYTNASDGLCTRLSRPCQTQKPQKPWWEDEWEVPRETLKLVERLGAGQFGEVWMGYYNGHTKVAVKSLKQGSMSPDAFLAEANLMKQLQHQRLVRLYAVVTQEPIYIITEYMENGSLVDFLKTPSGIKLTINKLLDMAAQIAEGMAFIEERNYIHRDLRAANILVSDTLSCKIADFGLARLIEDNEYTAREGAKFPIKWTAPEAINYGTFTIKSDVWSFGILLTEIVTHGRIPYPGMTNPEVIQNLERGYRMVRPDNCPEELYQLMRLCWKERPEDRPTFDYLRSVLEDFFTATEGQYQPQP
# GIST882 [14] = assay: Induction of apoptosis in human GIST882 cells assessed as cleavage of PARP at 0.1 to 3 uM by Western blot analysis; format: functional, cell-based
# Method in brief: as §2
# [15] = target: T1, Mast/stem cell growth factor receptor Kit; assay: Inhibition of recombinant C-terminal polyhistidine-tagged human c-KIT expressed in mammalian expression system using Tyr 06 peptide as substrate measured after 1hr by FRET based Z'Lyte assay
# [16] = target: T1, Mast/stem cell growth factor receptor Kit; assay: Inhibition of c-KIT mediated signaling pathways assessed as reduction in S6K phosphorylation at T389 in human GISTT1 cells at 0.03 to 10 uM measured after 2 hrs by immunoblotting; format: cell-based
# Method in brief: as §1
# T1 sequence (P10721 whole entry, the tested form may be a part): as the sequence (P10721 whole entry V559D/V654A, the tested form may be a part) above, with D559V, A654V counted along it
Compound,inhibition [1],Activity [2],Activity [3],inhibition [4],inhibition [5],Activity (K562 [6]),GI50 [7],GI50 [8],Activity (GIST882 [9]),Activity (K562 [10]),TGI (GISTT1),inhibition [11],inhibition [12],Activity [13],Activity (GIST882 [14]),IC50 [15],inhibition [16]
Cc1ccc(NC(=O)c2ccc(CN3CCN(C)CC3)cc2)cc1Nc1nccc(-c2cccnc2)n1 [IMATINIB],Active,–,–,–,–,–,–,–,–,–,–,–,–,–,–,–,–
Cc1ccc(C(=O)N2CCC(Oc3cc(NC(=O)c4ccc(CN5CCN(C)CC5)c(C(F)(F)F)c4)ccc3C)CC2)cn1,–,0.65%,0.3%,Active,Active,Active,2870 nM,9770 nM,Active,Dose-dependent effect,Dose-dependent effect,Active,Active,0.55%,Active,75 nM,Active
